Assay results from different studies.
Lines come from different studies, so protocols differ.

SMILES | cell line | read-out | mode | technique | time | IC50
CC(C)C[C@H](NC(=O)[C@H](Cc1ccccc1)NC(=O)c1cnccn1)B(O)O | NCI-H1703 | cell growth or viability | – | ATP luminescence | – | 12 nM
Cc1cc(=O)oc2ccc(-c3cc(-c4cccc(Cl)c4)nc(N)n3)c(O)c12 | KB | cell growth or viability | – | MTT | 72 h | > 128 µg/mL
N#CCCC1=CC2C=CC=CC1C2C1CCCCC1=O (centres unmarked) | U-937 | cell growth or viability | – | flow cytometry | – | 81 nM
COc1ccccc1-c1c(C)oc2cc(OC(=O)c3ccco3)ccc2c1=O | human Neutrophil | cell migration | inhibitor | – | – | 430 nM
O=C1CCCCC1C1C2C=CC=CC1/C(=C/Cc1ccccc1)C2 (centres unmarked) | U-937 | cell growth or viability | – | flow cytometry | – | 59 nM
Cl.Oc1cccc2c1[nH]c1c(C3=CC4(O)CC/C=C\CCCCN5CCC3C3(CC6/C=C\CCCCN6C43)C5)nccc12 (single isomer, unassigned; (+)) | KB | cell growth or viability | – | neutral red | 48 h | 0.69 µg/mL
N=C(N)c1ccc(OCCCCCOc2ccc(C(=N)N)cc2)cc1 | J774 | cell growth or viability | – | resazurin | 48 h | 23800 nM
COc1ccc(C(=O)C=Cc2ccc(OC)c(OC)c2)cc1 | J774 | cell growth or viability | – | MTT | 24 h | 100 µg/mL
Cc1cc(=O)oc2ccc(-c3cc(-c4cccc([N+](=O)[O-])c4)nc(N)n3)c(O)c12 | KB | cell growth or viability | – | MTT | 72 h | 63.6 µg/mL
COc1ccc(C=CC(=O)c2ccc(Cl)cc2Cl)cc1OC | J774 | cell growth or viability | – | MTT | 24 h | 6.25 µg/mL
O=C(N/N=C/c1c(O)ccc2ccccc12)c1cc(-c2ccc3ccccc3c2)n[nH]1 | UACC-903 | cell growth or viability | – | MTS | 48 h | 10900 nM
COc1cc(Nc2nccc(-c3cnn4nc(OC)ccc34)n2)cc(C(F)(F)F)c1 | EFO-27 | cell growth or viability | – | ATP luminescence | – | 790 nM
CCc1c2c(nc3ccc(OC(=O)N4CCC(N5CCCCC5)CC4)cc13)-c1cc3c(c(=O)n1C2)COC(=O)[C@]3(O)CC | HCCLM3 | cell growth or viability | – | MTT | 72 h | 33400 nM
N#CCCCC1=CC2C=CC=CC1C2C1CCCCC1=O (centres unmarked) | U-937 | cell growth or viability | – | flow cytometry | – | 74 nM
CC[C@@H](C)[C@H](N)C(=O)N1Cc2ccccc2C1 | U-937 | cell growth or viability | – | ATP luminescence | 48 h | > 60000 nM
Oc1ccc(Nc2nc(-c3ccc(Cl)cc3)cs2)cc1 | UACC-903 | cell growth or viability | – | MTS | 72 h | 33600 nM
CCc1cc2c(=O)c(-c3nc4ccccc4n3C)c(C)oc2cc1OC(C)=O | human Neutrophil | cell migration | inhibitor | – | – | 27 nM
Cc1cc(=O)oc2ccc(-c3cc(-c4ccccc4)nc(N)n3)c(O)c12 | KB | cell growth or viability | – | MTT | 72 h | > 128 µg/mL
COc1ccccc1-c1c(C(F)(F)F)oc2cc(OC(=O)C3CC3)ccc2c1=O | human Neutrophil | cell migration | inhibitor | – | – | 360 nM
COc1ccc(-c2cncc(N[C@@H](C)c3cccc(NC(=O)c4cncc(C)c4)c3)n2)cc1OC | NCI-H1703 | cell growth or viability | – | ATP luminescence | 72 h | 32 nM
COc1cc(O)c(CC=C(C)C)c(O)c1C(=O)/C=C/c1ccc(O)cc1 | J774 | cell growth or viability | – | resazurin | 48 h | 60800 nM
O=C(Oc1ccc2c(=O)c(-c3ccccc3)c(C(F)(F)F)oc2c1)c1cccs1 | human Neutrophil | cell migration | inhibitor | – | – | 640 nM
CCCCC1=CC2C=CC=CC1C2C1CCCCC1=O (centres unmarked) | U-937 | cell growth or viability | – | flow cytometry | – | 35 nM
NCC(=O)O | HFF | cell growth or viability | – | MTT | 48 h | 252000 nM
CCCCCC/C=C1\CC2C=CC=CC1C2C1CCCCC1=O (centres unmarked) | U-937 | cell growth or viability | – | flow cytometry | – | 34 nM
COc1ccccc1-c1c(C(F)(F)F)oc2cc(OC(=O)c3ccco3)ccc2c1=O | human Neutrophil | cell migration | inhibitor | – | – | 180 nM
CCc1c2c(nc3ccc(OC(=O)N4CCC(N5CCCCC5)CC4)cc13)-c1cc3c(c(=O)n1C2)COC(=O)[C@]3(O)CC | KB | cell growth or viability | – | SRB | 72 h | 9800 nM
Cc1cc(=O)oc2ccc(-c3cc(-c4cccs4)nc(N)n3)c(O)c12 | KB | cell growth or viability | – | MTT | 72 h | > 128 µg/mL
COc1ccccc1-c1c(C(F)(F)F)oc2cc(OC(=O)c3ccccc3)ccc2c1=O | human Neutrophil | cell migration | inhibitor | – | – | 120 nM
